Experimental data reported in ChEMBL document CHEMBL4043246, “Discovery of novel [1,2,4]triazolo[4,3-a]quinoxaline aminophenyl derivatives as BET inhibitors for cancer treatment” (Bioorg Med Chem Lett, 2017).

Experiments:
[1] = target: T1, Bromodomain-containing protein 4 (Homo sapiens, UniProt O60885); assay: Inhibition of BRD4 BD1-BD2 (unknown origin) using tetraacetylated histone peptide as substrate after 2 hrs by alphascreen assay
[2] = Antiproliferative activity against human TY82 cells; type: functional, cell-based
[3] = Stability in mouse liver microsomes assessed as parent compound remaining after 30 mins; type: ADME, microsome; details: read-out: Stability
Method in brief: (§1)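 Incubated in vitro with mouse, rat or human liver microsomes for 30 minutes. Result expressed as percent of parent compound remaining.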

[4] = Stability in rat liver microsomes assessed as parent compound remaining after 30 mins; type: ADME, microsome; details: read-out: Stability; method in brief: as §1
[5] = Stability in human liver microsomes assessed as parent compound remaining after 30 mins; type: ADME, microsome; details: read-out: Stability; method in brief: as §1
[6] = Cell cycle arrest in human TY82 cells assessed as accumulation at sub-G1 phase at 1 uM after 24 hrs by DAPI staining based assay (reference value: 6%); type: functional
[7] = Cell cycle arrest in human TY82 cells assessed as accumulation at S phase at 1 uM after 24 hrs by DAPI staining based assay (reference value: 11%); type: functional
[8] = Cell cycle arrest in human TY82 cells assessed as accumulation at G2/M phase at 1 uM after 24 hrs by DAPI staining based assay (reference value: 9%); type: functional
[9] = Cell cycle arrest in human TY82 cells assessed as accumulation at sub-G1 phase at 3 uM after 24 hrs by DAPI staining based assay (reference value: 6%); type: functional
[10] = Cell cycle arrest in human TY82 cells assessed as accumulation at G1 phase at 3 uM after 24 hrs by DAPI staining based assay (reference value: 73%); type: functional
[11] = Cell cycle arrest in human TY82 cells assessed as accumulation at sub-G1 phase at 10 uM after 24 hrs by DAPI staining based assay (reference value: 6%); type: functional
[12] = Cell cycle arrest in human TY82 cells assessed as accumulation at G1 phase at 10 uM after 24 hrs by DAPI staining based assay (reference value: 73%); type: functional
[13] = target: ATPase family AAA domain-containing protein 2 (Homo sapiens) (UniProt Q6PL18); assay: Inhibition of human partial length ATAD2A (Q981 to R1108 residues) expressed in bacterial expression system assessed as residual activity at 500 nM relative to control by BROMOscan assay
[14] = target: Bromodomain adjacent to zinc finger domain protein 2A (Homo sapiens) (UniProt Q9UIF9); assay: Inhibition of human partial length BAZ2A (M1792 to L1905 residues) expressed in bacterial expression system assessed as residual activity at 500 nM relative to control by BROMOscan assay
[15] = target: Bromodomain adjacent to zinc finger domain protein 2B (Homo sapiens) (UniProt Q9UIF8); assay: Inhibition of human partial length BAZ2B (S2054 to S2168 residues) expressed in bacterial expression system assessed as residual activity at 500 nM relative to control by BROMOscan assay
[16] = target: Bromodomain-containing protein 3 (Homo sapiens) (UniProt Q15059); assay: Inhibition of human partial length BRD3 BD1 (P24 to E144 residues) expressed in bacterial expression system assessed as residual activity at 500 nM relative to control by BROMOscan assay
Bromodomain-containing protein 3 (Homo sapiens), sequence (Q15059 2-726 limits assumed): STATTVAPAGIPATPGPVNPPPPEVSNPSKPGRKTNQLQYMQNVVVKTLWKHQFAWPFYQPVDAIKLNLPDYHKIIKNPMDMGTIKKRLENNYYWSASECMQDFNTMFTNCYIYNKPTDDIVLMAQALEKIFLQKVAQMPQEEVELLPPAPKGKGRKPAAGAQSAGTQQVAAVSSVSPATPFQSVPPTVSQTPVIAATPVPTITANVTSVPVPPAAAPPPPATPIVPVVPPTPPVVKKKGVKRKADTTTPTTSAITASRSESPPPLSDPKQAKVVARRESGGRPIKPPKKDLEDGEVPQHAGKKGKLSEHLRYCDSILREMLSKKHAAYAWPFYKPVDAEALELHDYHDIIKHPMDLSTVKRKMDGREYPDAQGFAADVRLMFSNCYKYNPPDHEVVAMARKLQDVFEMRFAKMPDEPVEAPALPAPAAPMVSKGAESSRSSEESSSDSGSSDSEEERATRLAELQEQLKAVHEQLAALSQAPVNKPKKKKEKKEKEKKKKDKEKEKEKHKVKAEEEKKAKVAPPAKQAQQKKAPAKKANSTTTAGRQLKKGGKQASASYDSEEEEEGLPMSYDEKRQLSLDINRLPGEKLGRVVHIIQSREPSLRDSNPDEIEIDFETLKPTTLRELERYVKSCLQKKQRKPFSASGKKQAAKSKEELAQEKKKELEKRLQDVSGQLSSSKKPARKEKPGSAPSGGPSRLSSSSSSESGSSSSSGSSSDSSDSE

[17] = target: Bromodomain-containing protein 3 (Homo sapiens) (UniProt Q15059); assay: Inhibition of human partial length BRD3 BD2 (G306 to P416 residues) expressed in bacterial expression system assessed as residual activity at 500 nM relative to control by BROMOscan assay
[18] = target: T1, Bromodomain-containing protein 4; assay: Inhibition of human partial length BRD4 BD2 (K333 to E460 residues) expressed in bacterial expression system assessed as residual activity at 500 nM relative to control by BROMOscan assay
[19] = target: Bromodomain testis-specific protein (Homo sapiens) (UniProt Q58F21); assay: Inhibition of human partial length BRDT BD2 (K250 to E382 residues) expressed in bacterial expression system assessed as residual activity at 500 nM relative to control by BROMOscan assay
[20] = target: Bromodomain and PHD finger-containing protein 3 (Homo sapiens) (UniProt Q9ULD4); assay: Inhibition of human partial length BRPF3 (E588 to G701 residues) expressed in bacterial expression system assessed as residual activity at 500 nM relative to control by BROMOscan assay
[21] = target: Chromatin remodeling regulator CECR2 (Homo sapiens) (UniProt Q9BXF3); assay: Inhibition of human partial length CECR2 (P423 to D543 residues) expressed in bacterial expression system assessed as residual activity at 500 nM relative to control by BROMOscan assay
[22] = target: CREB-binding protein (Homo sapiens) (UniProt Q92793); assay: Inhibition of human partial length CREBBP (R1081 to G1197 residues) expressed in bacterial expression system assessed as residual activity at 500 nM relative to control by BROMOscan assay
CREB-binding protein (Homo sapiens), sequence (Q92793 2-2442 limits assumed): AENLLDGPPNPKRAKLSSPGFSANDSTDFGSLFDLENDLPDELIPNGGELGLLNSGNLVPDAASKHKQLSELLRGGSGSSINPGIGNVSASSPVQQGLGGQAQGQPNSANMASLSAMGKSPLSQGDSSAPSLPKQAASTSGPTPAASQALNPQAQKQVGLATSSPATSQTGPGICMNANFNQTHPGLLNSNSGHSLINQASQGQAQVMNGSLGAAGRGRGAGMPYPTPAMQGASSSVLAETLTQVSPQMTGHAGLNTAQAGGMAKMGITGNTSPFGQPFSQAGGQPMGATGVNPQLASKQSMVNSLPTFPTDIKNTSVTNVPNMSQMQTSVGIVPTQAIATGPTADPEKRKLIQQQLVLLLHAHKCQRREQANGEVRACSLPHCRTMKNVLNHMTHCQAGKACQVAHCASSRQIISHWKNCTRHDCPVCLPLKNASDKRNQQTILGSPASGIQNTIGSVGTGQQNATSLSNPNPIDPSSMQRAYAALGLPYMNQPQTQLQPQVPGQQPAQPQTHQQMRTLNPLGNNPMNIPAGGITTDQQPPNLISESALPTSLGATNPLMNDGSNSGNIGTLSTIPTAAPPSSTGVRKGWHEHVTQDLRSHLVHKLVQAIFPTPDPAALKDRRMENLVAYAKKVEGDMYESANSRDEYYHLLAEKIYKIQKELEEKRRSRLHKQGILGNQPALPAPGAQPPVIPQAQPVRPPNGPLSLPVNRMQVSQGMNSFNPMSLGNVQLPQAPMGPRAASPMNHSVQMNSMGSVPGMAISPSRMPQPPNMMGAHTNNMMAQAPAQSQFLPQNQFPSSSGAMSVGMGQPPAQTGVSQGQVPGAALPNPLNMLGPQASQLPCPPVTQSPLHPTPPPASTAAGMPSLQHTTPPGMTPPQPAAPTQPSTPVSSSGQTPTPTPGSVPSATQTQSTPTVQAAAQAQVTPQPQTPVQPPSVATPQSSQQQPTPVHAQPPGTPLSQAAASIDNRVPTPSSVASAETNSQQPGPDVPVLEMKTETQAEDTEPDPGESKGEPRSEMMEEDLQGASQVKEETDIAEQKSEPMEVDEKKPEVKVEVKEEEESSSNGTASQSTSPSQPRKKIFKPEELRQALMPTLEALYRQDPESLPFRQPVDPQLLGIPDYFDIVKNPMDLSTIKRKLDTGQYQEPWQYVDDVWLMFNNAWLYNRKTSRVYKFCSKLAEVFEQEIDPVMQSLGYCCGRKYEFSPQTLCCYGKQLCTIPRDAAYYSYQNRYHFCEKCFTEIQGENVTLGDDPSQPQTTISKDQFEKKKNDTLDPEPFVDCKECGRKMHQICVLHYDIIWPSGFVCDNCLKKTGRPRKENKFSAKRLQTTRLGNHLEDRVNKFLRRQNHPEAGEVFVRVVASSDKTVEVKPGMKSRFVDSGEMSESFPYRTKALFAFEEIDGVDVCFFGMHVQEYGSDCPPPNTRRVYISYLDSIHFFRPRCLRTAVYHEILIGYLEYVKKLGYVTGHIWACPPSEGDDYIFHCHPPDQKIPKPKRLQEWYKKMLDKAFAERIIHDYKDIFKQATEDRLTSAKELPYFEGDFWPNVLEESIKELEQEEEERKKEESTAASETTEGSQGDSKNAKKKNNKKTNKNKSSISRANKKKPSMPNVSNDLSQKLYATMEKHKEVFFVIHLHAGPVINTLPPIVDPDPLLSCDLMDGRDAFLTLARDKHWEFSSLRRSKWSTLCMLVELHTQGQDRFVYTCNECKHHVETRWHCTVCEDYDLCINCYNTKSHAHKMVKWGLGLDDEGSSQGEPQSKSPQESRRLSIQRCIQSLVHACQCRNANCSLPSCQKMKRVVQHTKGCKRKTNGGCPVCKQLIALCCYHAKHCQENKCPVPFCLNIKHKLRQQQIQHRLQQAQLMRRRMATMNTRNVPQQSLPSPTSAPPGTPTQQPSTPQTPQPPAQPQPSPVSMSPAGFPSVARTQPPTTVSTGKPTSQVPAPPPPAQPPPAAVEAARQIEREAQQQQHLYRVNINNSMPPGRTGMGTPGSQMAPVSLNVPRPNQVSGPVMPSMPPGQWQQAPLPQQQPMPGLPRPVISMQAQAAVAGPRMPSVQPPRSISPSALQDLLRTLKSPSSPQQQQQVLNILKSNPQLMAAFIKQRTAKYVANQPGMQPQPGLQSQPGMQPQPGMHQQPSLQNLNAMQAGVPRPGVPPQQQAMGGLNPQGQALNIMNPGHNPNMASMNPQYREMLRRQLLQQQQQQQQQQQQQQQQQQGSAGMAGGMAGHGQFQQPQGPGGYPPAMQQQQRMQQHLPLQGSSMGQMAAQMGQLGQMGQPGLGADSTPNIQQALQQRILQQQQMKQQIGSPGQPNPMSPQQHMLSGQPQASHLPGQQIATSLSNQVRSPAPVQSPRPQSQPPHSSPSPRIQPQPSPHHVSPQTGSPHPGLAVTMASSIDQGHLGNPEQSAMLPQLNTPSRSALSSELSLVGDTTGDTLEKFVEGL

[23] = target: Nucleosome-remodeling factor subunit BPTF (Homo sapiens) (UniProt Q12830); assay: Inhibition of human partial length FALZ (S2791 to H2911 residues) expressed in bacterial expression system assessed as residual activity at 500 nM relative to control by BROMOscan assay
[24] = target: Histone acetyltransferase KAT2A (Homo sapiens) (UniProt Q92830); assay: Inhibition of human partial length GCN5L2 (E726 to K837 residues) expressed in bacterial expression system assessed as residual activity at 500 nM relative to control by BROMOscan assay
Histone acetyltransferase KAT2A (Homo sapiens), sequence (Q92830 2-837 limits assumed): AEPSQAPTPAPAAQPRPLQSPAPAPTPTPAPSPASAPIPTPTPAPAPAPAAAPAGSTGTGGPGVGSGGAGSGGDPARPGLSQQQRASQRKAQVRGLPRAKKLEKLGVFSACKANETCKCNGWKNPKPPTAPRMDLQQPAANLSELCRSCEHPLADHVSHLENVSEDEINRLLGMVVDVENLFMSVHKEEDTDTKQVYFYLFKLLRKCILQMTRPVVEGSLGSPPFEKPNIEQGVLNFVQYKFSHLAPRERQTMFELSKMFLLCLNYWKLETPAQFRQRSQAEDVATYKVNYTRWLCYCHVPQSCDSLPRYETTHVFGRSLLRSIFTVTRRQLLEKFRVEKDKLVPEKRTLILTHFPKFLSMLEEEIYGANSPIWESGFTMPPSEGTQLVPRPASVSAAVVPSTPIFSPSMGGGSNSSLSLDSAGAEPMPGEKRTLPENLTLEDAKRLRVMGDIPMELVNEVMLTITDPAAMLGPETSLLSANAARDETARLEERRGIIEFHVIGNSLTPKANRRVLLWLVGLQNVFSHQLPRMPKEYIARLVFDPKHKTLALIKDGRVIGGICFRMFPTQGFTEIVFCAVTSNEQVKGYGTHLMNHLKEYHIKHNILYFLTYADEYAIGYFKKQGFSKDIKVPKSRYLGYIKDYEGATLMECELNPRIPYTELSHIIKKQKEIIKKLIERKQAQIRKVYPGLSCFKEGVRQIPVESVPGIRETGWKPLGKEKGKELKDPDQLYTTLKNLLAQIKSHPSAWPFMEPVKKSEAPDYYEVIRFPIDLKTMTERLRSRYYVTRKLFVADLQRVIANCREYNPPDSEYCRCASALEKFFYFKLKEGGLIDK

[25] = target: Histone acetyltransferase KAT2B (Homo sapiens) (UniProt Q92831); assay: Inhibition of human partial length PCAF (G715 to D831 residues) expressed in bacterial expression system assessed as residual activity at 500 nM relative to control by BROMOscan assay
Histone acetyltransferase KAT2B (Homo sapiens), sequence (Q92831 whole entry, looked up, the tested form may be a part): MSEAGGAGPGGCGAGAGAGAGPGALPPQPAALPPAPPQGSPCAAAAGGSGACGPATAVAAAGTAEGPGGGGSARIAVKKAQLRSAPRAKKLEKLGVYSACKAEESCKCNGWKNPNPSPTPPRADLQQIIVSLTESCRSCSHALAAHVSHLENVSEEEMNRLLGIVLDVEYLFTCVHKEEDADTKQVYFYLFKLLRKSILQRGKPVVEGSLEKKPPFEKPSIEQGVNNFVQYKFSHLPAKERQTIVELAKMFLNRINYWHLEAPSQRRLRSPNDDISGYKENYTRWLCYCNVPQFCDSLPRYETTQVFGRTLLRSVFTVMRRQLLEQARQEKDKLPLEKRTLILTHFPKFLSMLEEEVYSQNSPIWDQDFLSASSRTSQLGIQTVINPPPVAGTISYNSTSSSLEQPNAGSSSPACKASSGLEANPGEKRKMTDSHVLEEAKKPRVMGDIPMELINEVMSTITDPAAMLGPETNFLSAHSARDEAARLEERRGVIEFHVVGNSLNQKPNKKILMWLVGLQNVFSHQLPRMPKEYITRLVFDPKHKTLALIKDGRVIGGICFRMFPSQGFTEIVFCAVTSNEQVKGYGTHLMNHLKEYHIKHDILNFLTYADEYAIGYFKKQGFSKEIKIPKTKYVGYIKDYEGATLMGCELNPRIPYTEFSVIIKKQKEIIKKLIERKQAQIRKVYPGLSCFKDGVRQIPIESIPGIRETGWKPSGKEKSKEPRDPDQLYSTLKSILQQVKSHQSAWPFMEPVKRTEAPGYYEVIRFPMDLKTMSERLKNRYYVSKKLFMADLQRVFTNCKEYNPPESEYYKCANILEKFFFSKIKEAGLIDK

[26] = target: SWI/SNF-related matrix-associated actin-dependent regulator of chromatin subfamily A member 2 (Homo sapiens) (UniProt P51531); assay: Inhibition of human partial length SMARCA2 (S1377 to Q1486 residues) expressed in bacterial expression system assessed as residual activity at 500 nM relative to control by BROMOscan assay
[27] = target: Transcription initiation factor TFIID subunit 1 (Homo sapiens) (UniProt P21675); assay: Inhibition of human partial length TAF1 BD2 (D1521 to D1656 residues) expressed in bacterial expression system assessed as residual activity at 500 nM relative to control by BROMOscan assay
[28] = target: Bromodomain and WD repeat-containing protein 1 (Homo sapiens) (UniProt Q9NSI6); assay: Inhibition of human partial length WDR9 BD2 (A1310 to E1430 residues) expressed in bacterial expression system assessed as residual activity at 500 nM relative to control by BROMOscan assay
[29] = AUCt in rat at 20 mg/kg, po; type: ADME, organism-based; details: in vivo
Method in brief: (§2)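 Rat pharmacokinetics with single dosing, either intravenous at 2 mg/kg or oral at 5 or 20 mg/kg. AUC is reported both to the last time point (AUCt) and extrapolated to infinity, in ug.hr/mL.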

[30] = test system: Rattus norvegicus; assay: AUCinfinity in rat at 20 mg/kg, po; type: ADME, organism-based; design: dose 20 mg/kg, time infinity, route oral; details: in vivo; method in brief: as §2

IC50 [1]: 0.068 µM
remaining at 0.5 h [3]: 0.024%
remaining at 0.5 h [4]: 5%
remaining at 0.5 h [5]: 92%
Activity [13]: 100%
Activity [14]: 85%
Activity [15]: 93%
Activity [16]: 11%
Activity [17]: 30%
Activity [18]: 16%
Activity [19]: 14%
Activity [20]: 87%
Activity [21]: 88%
Activity [22]: 87%
Activity [23]: 90%
Activity [24]: 100%
Activity [25]: 91%
Activity [26]: 100%
Activity [27]: 36%
Activity [28]: 100%
AUC(0-t) [29]: 20600 ng·h/mL
AUC [30]: 25300 ng·h/mL
SMILES: Cc1nnc2c(Nc3cccc(CNC(=O)C(C)C)c3)nc3ccccc3n12
IC50 [2]: 2.5 µM
Activity [6]: 5%
Activity [7]: 6%
Activity [8]: 8%
Activity [9]: 4%
Activity [10]: 89%
Activity [11]: 5%
Activity [12]: 88%
